The source of these data is ChEMBL document CHEMBL4765404, “Identification of benzofused five-membered sultams, potent dual NOD1/NOD2 antagonists in vitro and in vivo” (Eur J Med Chem, 2020).

Holding throughout (assay type): cell-based
Series [1] concerns the target T1, Nucleotide-binding oligomerization domain-containing protein 2 (Homo sapiens, UniProt Q9HC29). As to the kind of experiment: Antagonist activity at human NOD2 in HEK-Blue hNOD2 cells assessed as reduction in secreted alkaline phosphatase reporter activity at 10 uM preincubated for 3 hrs followed by stimulated with MDP for 20 hrs by Spectrophotometer method.
Series [2] concerns the target T1, Nucleotide-binding oligomerization domain-containing protein 2. Description: Antagonist activity at human NOD2 in HEK-Blue hNOD2 cells assessed as secreted alkaline phosphatase reporter activity preincubated for 3 hrs followed by stimulated with MDP for 20 hrs by Spectrophotometer method.
Series [3] in a line: Cytotoxicity against human HEK-Blue hNOD1 cells assessed as cell viability measured by SRB assay. In a few lines: (§1)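 Run on the same HEK-Blue hNOD1 (C12-iE-DAP 50 ng/mL) or hNOD2 (MDP 100 ng/mL) wells after SEAP readout, following 3 h compound plus 20 h stimulation. Cells fixed in 80% TCA, 4 °C, 1 h; SRB in 1% acetic acid, 10 min; washed, dried; dye dissolved in 10 mM Tris base; A515. Growth inhibition = (C−T)/C × 100, n = 3.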
On the technique in general: The SRB assay estimates cell density from bound dye.

The nature of series [4]: Cytotoxicity against human HEK-Blue hNOD2 cells assessed as cell viability measured by SRB assay. A digest of the protocol:
as §1

As usually defined, the inhibition is the relative decrease from the control value, in per cent. As usually defined, the IC50 is the concentration that inhibits the measured activity by half.

T1 sequence (Q9HC29 whole entry, the tested form may be a part): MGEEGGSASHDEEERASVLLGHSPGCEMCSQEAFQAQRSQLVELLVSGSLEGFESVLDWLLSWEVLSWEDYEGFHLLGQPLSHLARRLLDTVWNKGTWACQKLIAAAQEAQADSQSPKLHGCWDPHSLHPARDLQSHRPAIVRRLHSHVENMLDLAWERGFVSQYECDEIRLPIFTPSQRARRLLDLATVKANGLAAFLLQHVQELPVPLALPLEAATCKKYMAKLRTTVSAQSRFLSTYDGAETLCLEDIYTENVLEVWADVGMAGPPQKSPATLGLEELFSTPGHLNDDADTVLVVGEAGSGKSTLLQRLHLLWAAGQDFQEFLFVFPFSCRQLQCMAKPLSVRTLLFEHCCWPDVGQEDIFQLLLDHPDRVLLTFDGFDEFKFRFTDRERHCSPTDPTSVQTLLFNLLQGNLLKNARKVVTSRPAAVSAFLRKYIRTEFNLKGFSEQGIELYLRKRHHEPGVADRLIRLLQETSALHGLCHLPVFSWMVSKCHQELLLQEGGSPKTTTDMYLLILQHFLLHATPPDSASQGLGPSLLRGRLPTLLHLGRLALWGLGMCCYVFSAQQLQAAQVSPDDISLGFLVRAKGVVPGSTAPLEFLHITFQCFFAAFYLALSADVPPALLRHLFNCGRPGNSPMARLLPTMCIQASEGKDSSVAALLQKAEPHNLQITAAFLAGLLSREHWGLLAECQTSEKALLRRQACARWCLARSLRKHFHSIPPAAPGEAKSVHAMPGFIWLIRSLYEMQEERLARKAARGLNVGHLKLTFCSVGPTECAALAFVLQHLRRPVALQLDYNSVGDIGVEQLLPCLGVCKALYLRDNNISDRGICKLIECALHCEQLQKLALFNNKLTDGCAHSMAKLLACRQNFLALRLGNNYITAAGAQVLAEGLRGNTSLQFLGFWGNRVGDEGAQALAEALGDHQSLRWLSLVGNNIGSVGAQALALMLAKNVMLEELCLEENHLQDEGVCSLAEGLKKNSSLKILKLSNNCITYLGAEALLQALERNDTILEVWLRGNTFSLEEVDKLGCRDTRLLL

In the case of `CCCCOC(=O)CC1c2cccc(C)c2S(=O)(=O)N1NC(=O)c1ccc(C(F)(F)F)cc1` (stereo not drawn), the inhibition in series [1] (filed as antagonist) came out at 60%.

As for `CCCCOC(=O)CC1c2cc(C)cc(C)c2S(=O)(=O)N1C(=O)c1ccc(C(F)(F)F)cc1` (stereo not drawn), the 50% inhibitory concentration (IC50) in series [2] is 1.85 µM.

With `CCCCc1noc(CC2c3cccc(C)c3S(=O)(=O)N2C(=O)c2cccc(C(F)(F)F)c2)n1` (stereo not drawn), the 50% inhibitory concentration (IC50) in series [2] was determined as 5.74 µM.

For the compound `CCCCOC(=O)CC1c2c(OC)ccc(OC)c2S(=O)(=O)N1C(=O)c1ccc(C(F)(F)F)cc1` (stereo not drawn), in series [2], the IC50 came out at 7.03 µM.

Take `CCCCOC(=O)CC1c2cc(OC)cc(OC)c2S(=O)(=O)N1C(=O)c1ccc(C(F)(F)F)cc1` (stereo not drawn): the IC50 in series [2] is 3.96 µM.

With `CCCCOC(=O)CC1c2cccc(C)c2S(=O)(=O)N1C(=O)/C=C/c1ccc(Cl)cc1` (stereo not drawn), the inhibition in series [1] was 35%.

Turning to `CCCCOC(=O)CC1c2c(F)ccc(C)c2S(=O)(=O)N1C(=O)c1ccc(C(F)(F)F)cc1` (stereo not drawn), the concentration for half-maximal inhibition (IC50) in series [2] was found to be 4.05 µM.

For `CCCCOC(=O)CC1c2cccc(Cl)c2S(=O)(=O)N1C(=O)c1ccc(C(F)(F)F)cc1` (stereo not drawn), the IC50 in series [2] worked out at 1.39 µM.

In the case of `CCCCOC(=O)CC1c2cccc(C)c2C(=O)N1C(=O)c1ccc(C(F)(F)F)cc1` (stereo not drawn), the IC50 in series [2] was 2.36 µM.

Turning to `CCCCOC(=O)CC1c2cccc(C)c2S(=O)(=O)N1C(=O)OC` (stereo not drawn), the inhibition in series [1] is -0.67%.

Regarding `CCCCOC(=O)CC1c2cc(F)cc(C)c2S(=O)(=O)N1C(=O)c1ccc(C(F)(F)F)cc1` (stereo not drawn), the half-inhibitory concentration (IC50) in series [2] is 6.7 µM.

As for `CCCCOC(=O)CC1c2cccc(C)c2S(=O)(=O)N1S(C)(=O)=O` (stereo not drawn), the inhibition in series [1] stood at 5.29%.

Take `CCCCOC(=O)CC1c2ccc(Cl)c(C)c2S(=O)(=O)N1C(=O)c1ccc(C(F)(F)F)cc1` (stereo not drawn): the 50% inhibitory concentration (IC50) in series [2] turned out to be 9.83 µM.

Take `Cc1cccc2c1S(=O)(=O)N(C(=O)c1ccc(C(F)(F)F)cc1)C2CC(N)=O` (stereo not drawn): in series [1], the inhibition is -9.14%.

For the compound `C=CCN1C(CC(=O)OCCCC)c2cccc(C)c2S1(=O)=O` (stereo not drawn), in series [1], the inhibition is 5.52%.

`CCCCOC(=O)CC1c2cccc(C)c2S(=O)(=O)N1C(=O)c1ccco1` (stereo not drawn): the inhibition in series [1] came to 1.83%.

For the compound `CCCCOCCC1c2cccc(C)c2S(=O)(=O)N1C(=O)c1ccc(C(F)(F)F)cc1` (stereo not drawn), the inhibition in series [1] (filed as antagonist) was determined as 45.9%.

As for `CCCCOC(=O)CC1c2cccc(C)c2S(=O)(=O)N1CC` (stereo not drawn), the inhibition in series [1] is -1%.

Turning to `CCCCNC(=O)CC1c2cccc(C)c2S(=O)(=O)N1C(=O)c1ccc(C(F)(F)F)cc1` (stereo not drawn), the inhibition in series [1] came to 17.7%.

As for `CCCCOC(=O)CC1c2cccc(C)c2S(=O)(=O)N1Cc1ccccc1` (stereo not drawn), the inhibition in series [1] (filed as antagonist) is 41.4%.

Turning to `COC(=O)CC1c2cccc(C)c2S(=O)(=O)N1C(=O)c1ccc(C(F)(F)F)cc1` (stereo not drawn), the IC50 in series [2] stood at 3.55 µM.

For `Cc1cccc2c1S(=O)(=O)N(C(=O)c1ccc(C(F)(F)F)cc1)C2CC(=O)O` (stereo not drawn), in series [1], the inhibition worked out at 10.3%.

As for `CCCCOC(=O)CC1c2cccc(C)c2S(=O)(=O)N1C(=O)c1ccccc1C(F)(F)F` (stereo not drawn), the half-maximal inhibitory concentration (IC50) in series [2] amounted to 0.48 µM.

As to `CCCCOC(=O)/C=C1\c2cccc(C)c2S(=O)(=O)N1C(=O)c1ccc(C(F)(F)F)cc1`, the inhibition in series [1] was found to be 54.4%.

As for `CCCCOC(=O)CC1c2cccc(C)c2S(=O)(=O)N1C` (stereo not drawn), the inhibition in series [1] stood at 4.63%.

As to `CCCCOC(=O)CC1c2cccc(C(=O)OCCCC)c2S(=O)(=O)N1C(=O)c1ccc(C(F)(F)F)cc1` (stereo not drawn), in series [2], the IC50 stood at 4.29 µM.

As to `CCCCOC(=O)CC1c2cccc(C)c2S(=O)(=O)N1C(=O)c1cccc(C(F)(F)F)c1` (stereo not drawn), the IC50 in series [2] is 0.93 µM. The Activity entry in series [3] and in series [4] was “Non-Toxic” each time.

Consider `CCCCc1nnc(CC2c3cccc(C)c3S(=O)(=O)N2C(=O)c2cccc(C(F)(F)F)c2)o1` (stereo not drawn), for which, in series [2], the IC50 came out at 4.65 µM.

Consider `CCCCOC(=O)CC1c2cccc(C)c2S(=O)(=O)N1C(=O)c1ccc(C(F)(F)F)cc1` (stereo not drawn), for which the IC50 in series [2] is 1.18 µM.

With `CCCCOC(=O)CC1c2cccc(C)c2S(=O)(=O)N1CCCC` (stereo not drawn), the inhibition in series [1] is 9.07%.

For the compound `CCCCOC(=O)CC1c2cccc(C)c2S(=O)(=O)N1C(C)=O` (stereo not drawn), in series [1], the inhibition was 6.59%.

As for `CCCCOC(=O)CC1c2cccc(C)c2S(=O)(=O)N1Cc1ccc(C(F)(F)F)cc1` (stereo not drawn), the inhibition in series [1] (filed as antagonist) amounted to 42.5%.

Regarding `CCCCOC(=O)CC1c2cccc(C)c2S(=O)(=O)N1C(=O)c1ccc(C#N)cc1` (stereo not drawn), the IC50 in series [2] is 5.45 µM.

Regarding `Cc1cccc2c1S(=O)(=O)N(C(=O)c1ccc(C(F)(F)F)cc1)C2CC(=O)Nc1ccccc1` (stereo not drawn), in series [1], the inhibition amounted to 30.3%.

`CCCCOC(=O)CC1c2cccc(C)c2S(=O)(=O)N1C(=O)c1ccc(C)cc1` (stereo not drawn): the inhibition in series [1] (filed as antagonist) worked out at 55.5%.

As to `CCCCOC(=O)CC1c2cccc(C)c2S(=O)(=O)N1C(=O)c1ccc(Cl)cc1` (stereo not drawn), the IC50 in series [2] was found to be 1.74 µM.

As to `CCCCOC(=O)/C=C/c1cc(C)cc2c1S(=O)(=O)N(C(=O)c1ccc(C(F)(F)F)cc1)C2CC(=O)OCCCC` (stereo not drawn), the inhibition in series [1] is 31.4%.

For `CCCCOC(=O)CC1c2cccc(C)c2S(=O)(=O)N1C(=O)c1ccccc1` (stereo not drawn), the inhibition in series [1] is 24.3%.

Take `Cc1cccc2c1S(=O)(=O)N(C(=O)c1ccc(C(F)(F)F)cc1)C2CC(=O)OC(C)(C)C` (stereo not drawn): the IC50 in series [2] worked out at 4.65 µM.

On to `CCCCOC(=O)CC1c2cccc(C)c2S(=O)(=O)N1CC(=O)c1ccc(C(F)(F)F)cc1` (stereo not drawn), for which, in series [1], the inhibition came to 7.2%.

As to `CCCCOC(=O)CC1c2cccc(C)c2S(=O)(=O)N1/C=C\C(=O)OCC` (stereo not drawn), the inhibition in series [1] came to 20.6%.
